{
  "source": "ChEMBL document CHEMBL4346686",
  "about": "“Discovery and biological evaluation of novel androgen receptor antagonist for castration-resistant prostate cancer” (Eur J Med Chem, 2019)",
  "key": {"CWR22R": {"test_system": "CWR22R", "experiment": "Antiproliferative activity against human 22Rv1 cells assessed as reduction in cell viability incubated for 6 days by CCK8 assay", "type": "functional, cell-based", "conditions": "22Rv1, 144 h", "how_it_was_run": "(§1)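 Cells seeded (2×10^4 per well for VCaP, 1–3×10^3 for the others) and compound added after 24 h as a 9-point, 3-fold serial dilution. Exposure 6 days, then CCK-8 for 1–4 h and absorbance at 450 nm. IC50 from curve fit, mean of at least two independent experiments run in duplicate.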"}, "VCaP": {"test_system": "VCaP", "experiment": "Antitumor activity against human VCaP cells xenografted in BALB/c nude mouse assessed as inhibition of tumor growth at 30 mg/kg, po qd administered for 40 days relative to control", "type": "functional", "how_it_was_run": "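Male BALB/c nude mice, 5 weeks old, s.c. 1 × 10^7 VCaP cells in DMEM/Matrigel (1:1). Castrated under Nembutal at 150–200 mm3 and randomized (n = 8–10). Once tumors regrew to 200–350 mm3, oral 30 mg/kg qd for 40 days. TGI = [1 − (T − T0)/(C − C0)] × 100 from mean tumor volumes on first and last treatment days.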"}, "[1]": {"experiment": "Toxicity in BALB/c nude mouse xenografted with human VCaP cells assessed as weight loss at 30 mg/kg, po qd administered for 40 days relative to control", "type": "organism-based", "conditions": "in vivo, 960 h"}, "[2]": {"experiment": "Antiproliferative activity against human LNCaP-AR cells assessed as reduction in cell viability incubated for 6 days by CCK8 assay", "type": "functional, cell-based", "conditions": "144 h", "how_it_was_run": "as §1"}, "L02": {"test_system": "L02", "experiment": "Antiproliferative activity against human L02 cells assessed as reduction in cell viability incubated for 6 days by CCK8 assay", "type": "cell-based", "conditions": "L02, 144 h", "how_it_was_run": "as §1"}, "PC-3": {"test_system": "PC-3", "experiment": "Antiproliferative activity against human PC3 cells assessed as reduction in cell viability incubated for 6 days by CCK8 assay", "type": "functional, cell-based", "conditions": "PC-3, 144 h", "how_it_was_run": "as §1"}},
  "data": [
    {"compound": "CNC(=O)c1ccc(N2C(=S)N(c3ccc(C#N)c(C(F)(F)F)c3)C(=O)C2(C)C)cc1F", "note": "[ENZALUTAMIDE]", "values": [
      {"measurement": "IC50", "setting": "CWR22R", "result": "> 30", "unit": "µM"},
      {"measurement": "TGI", "setting": "VCaP", "result": 43, "unit": "%"},
      {"measurement": "Activity", "setting": "[1]", "result": "Non-Toxic"},
      {"measurement": "IC50", "setting": "[2]", "result": 0.19, "unit": "µM"},
      {"measurement": "IC50", "setting": "L02", "result": 17.1, "unit": "µM"},
      {"measurement": "IC50", "setting": "PC-3", "result": "> 30", "unit": "µM"}
    ]}
  ]
}
